# M5 antag: antagonists of human muscarinic M5 receptor (CHRM5); CHO-hM5 cells, Fluo-8 calcium fluorescence, ACh EC80; inhibition, % at 3 µM; 360,000 tested, 0.59% active; AID 624040; P08912;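 active means inhibition above a per-plate cutoff, the mean of that plate's test compounds plus 3 SD, cut at about 27% in these data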;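 further: 0% = acetylcholine EC80 with DMSO and 100% = DMSO without agonist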
# M5 ag: agonists of human muscarinic M5 receptor (CHRM5); 360,000 tested, 0.19% active; P08912; AID 624037; activation, % at 3 µM; CHO-K1 hM5 cells, Fluo-8 calcium fluorescence; 0% DMSO wells, 100% maximal acetylcholine response;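 active means activation above the run's mean over test compounds plus 3 SD, cut at about 23% in these data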;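 further: signal is peak over basal fluorescence ratio across the kinetic read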
# M4 PAM: positive allosteric modulators of human muscarinic M4 receptor; P08173; CHO-K1 hM4/Gqi5, Fluo-8 calcium fluorescence, ACh EC20; 0% = ACh EC20, 100% = maximal ACh; activation, % at 3 µM; 360,000 tested, 0.4% active; AID 624126;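 active means activation above its plate's cutoff, the mean activation of sample wells plus 3 SD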
# Target sequence (P08173 whole entry, looked up): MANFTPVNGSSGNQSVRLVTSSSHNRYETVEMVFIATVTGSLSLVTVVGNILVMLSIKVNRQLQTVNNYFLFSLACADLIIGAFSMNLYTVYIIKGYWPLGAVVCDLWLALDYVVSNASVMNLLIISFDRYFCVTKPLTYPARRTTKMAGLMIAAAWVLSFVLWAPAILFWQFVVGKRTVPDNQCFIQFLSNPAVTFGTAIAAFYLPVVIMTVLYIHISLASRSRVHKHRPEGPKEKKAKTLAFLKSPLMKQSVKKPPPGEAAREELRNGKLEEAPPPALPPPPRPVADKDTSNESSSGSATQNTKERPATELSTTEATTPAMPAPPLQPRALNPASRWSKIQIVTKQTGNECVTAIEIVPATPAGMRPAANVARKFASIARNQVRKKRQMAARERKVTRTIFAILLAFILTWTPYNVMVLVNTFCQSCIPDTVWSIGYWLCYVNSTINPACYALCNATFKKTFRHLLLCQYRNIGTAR
# M4 ag: CHRM4 agonism in calcium assay; P08173; CHO-K1 hM4/Gqi5, Fluo-8 calcium fluorescence; vehicle 0%, full acetylcholine response 100%; activation, % at 3 µM; 360,000 tested, 0.14% active;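 active means activation above the run mean over all test wells plus 3 SD, cut at about 32% in these data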;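 further: peak over basal fluorescence ratio per well then scaled between controls; 0% = DMSO wells and 100% = acetylcholine at EC100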
# M5 PAM: CHRM5 positive allosteric modulation. activation, % at 3 µM. 360,000 tested, 0.3% active. P08912. AID 624038. CHO-K1 hM5, Fluo-8 calcium, ACh EC20 PAM; 0% = ACh EC20, 100% = ACh EC100;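 active means activation above the run cutoff, the mean activation of all test compounds plus 3 SD, cut at about 18% in these data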
#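 System: CHO-K1 hM5 cells. Reagent: acetylcholine, EC20 level. Compound dosing: single dose, 3 µM nominal final test concentration. Timing: Post-acetylcholine fluorescence recording 140 s. Detection: Fluo-8 calcium fluorescence. Read-out: % activation, ACh-normalized. Benchmarks: ACh EC20 and EC100 wells. Repeats: singlicate, one well per test compound.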
# CHRM4 antagonist: CHRM4 antagonism in calcium assay; AID 624125; P08173; CHO-hM4 cells, ACh EC80, Fluo-8 calcium fluorescence; inhibition, % at 3 µM; 360,000 tested, 0.73% active;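 active means inhibition above its plate's cutoff, the mean inhibition of sample wells plus 3 SD, cut at about 27% in these data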;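 further: 0% = acetylcholine EC80 with DMSO and 100% = DMSO without agonist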
# * hit, by the source's call; ! = not active in a repeat. Sampled rows, rich in hits. Any-hit rate of the full collection: about 1.8%.
SMILES,M5 antag,M5 ag,M4 PAM,M4 ag,M5 PAM,CHRM4 antagonist
CC(=O)C1=C(O)C(=O)N(c2cc(C(C)(C)C)on2)C1c1ccc(Br)cc1 (configuration not stated),0,3,30*,0,6,-1
O=C1CSC(c2ccccn2)N1c1ccccc1 (configuration not stated),1,-1,10,1,3,0
O=C(CC1C(=O)NCCN1CC1CCCCC1)NCc1ccc(F)cc1F (configuration not stated),-7,-1,4,1,12,-10
COCCNC(=S)NNC(=O)c1cc(C2CC2)nc2ccccc12,-13,-1,-4,0,-2,-5
N=C(N)SCC1=CCS(=O)(=O)C1,31*,-2,-9,19,-20,21
CC(=O)Nc1cccc(NC(=O)C2CCCN2C(=O)Nc2cccc(F)c2)c1 (configuration not stated),-20,1,9,0,21*,-7
O=C(Nc1ccc(Br)cc1)C1OCCc2ccccc21 (configuration not stated),6,-5,-4,-1,2,-2
Cc1cccc(C(=O)Nc2ccccc2C(=O)NCc2ccco2)c1,-5,-3,5,5,3,-5
O=C(NC(Cc1c[nH]c2ccccc12)C(=O)N/N=C/c1ccc(Cl)cc1)c1cccs1 (configuration not stated),27*,-2,-12,13,-15,8
CCN(CC)CCCNC(=O)C1c2ccccc2Oc2ccccc21,28*,-12,-12,1,-35,16
COc1ccc2[nH]c3c(=O)n(CCCN4CCOCC4)cnc3c2c1,-14,4,11,2,21*,2
CN1OC[C@@H]2C(=O)N3CCc4c([nH]c5ccccc45)[C@@H]3C[C@@H]21,-1,3,0,1,-1,-7
COc1cccc(CNC(=O)CCC2CCCN(C3CCOCC3)C2)c1 (configuration not stated),15,-5,3,0,-6,8
CCOC(=O)c1ccc(NC(=S)N2CCSC2c2ccc(Cl)cc2)cc1 (configuration not stated),15,35*,-3,61*,8,28*
S=C(NCc1ccncc1)Nc1cccc(Cl)c1,12,3,5,5,-4,0
COc1ccc(-c2nc(-c3cccc(C(F)(F)F)c3)no2)cc1OC,-5,-1,30*,1,0,-1
O=C(NCc1ccccc1)c1ccc(NC2=NC3CS(=O)(=O)CC3S2)cc1 (configuration not stated),2,-1,0,1,0,2
COc1ccc(C(=O)NC(=S)NNC(=O)c2ccc(C)cc2)cc1,5,75*,-48,118*,-30,15
O=C(NCCN1CCOCC1)C(=O)NCC1OCCCN1S(=O)(=O)c1ccc(F)cc1 (configuration not stated),9,-5,10,1,2,0
CCCCn1c(N)c(N(CCC(C)C)C(=O)C2CC(=O)N(Cc3ccc(C)cc3)C2)c(=O)[nH]c1=O (configuration not stated),3,1,28*,1,3,-11
Cc1nnc(SCc2c(Cl)cccc2[N+](=O)[O-])s1,2,8,13,2,20*,-5
Cc1ccc(NC(=S)NCC2CCCO2)cc1 (configuration not stated),-10,-2,26*,2,0,-3
COCCNC(=O)c1cccc(OC2CCN(Cc3ccc(C(C)C)cc3)CC2)c1,12,-20,-17,3,-33,20
Cc1ccc(OC(=O)N(C)C[C@@H]2OCc3cn(nn3)CCCC(=O)N([C@H](C)CO)C[C@H]2C)cc1,-1,1,1,0,1,-1
CN(C)CC(=O)N[C@@H]1C=C[C@@H](CC(=O)NCCN2CCCCC2)O[C@@H]1CO,-13,1,12,2,10,-19
Cc1cc(N2CCC(C)CC2)c(F)cc1[N+](=O)[O-],-11,3,1,0,4,-3
CCCCC(CC)CO (configuration not stated),5,3,14,1,0,-13
c1ccc(COc2ccc(CNCc3cccs3)cc2)cc1,5,-10,-27,7,-10,33*
CCCCNc1c(-c2ccc(OC)c(SC(C)CC)c2)nc2ccc(C)cn12 (configuration not stated),14,1,-4,16,-30,31*!
C=CCn1c(SCCC)nc(O)cc1=O,9,22,-4,62*,-9,2
